Measured values taken from ChEMBL document CHEMBL1159098, “A new series of flavones, thioflavones, and flavanones as selective monoamine oxidase-B inhibitors” (Bioorg Med Chem, 2010).

Assays:
Homo sapiens = organism: Homo sapiens; experiment: Selectivity for human MAOB over human MAOA
Method in brief: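 Selectivity index = IC50(hMAO-A)/IC50(hMAO-B), both from Amplex Red/p-tyramine fluorimetric assays on insect-cell recombinant enzymes.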

[1] = target: T1, Amine oxidase [flavin-containing] A (Homo sapiens, UniProt P21397); experiment: Inhibition of human recombinant MAOA expressed in BTI-TN-5B1-4 cells at 100 uM by para-tyramine oxidation assay; format: cell-based; conditions: for inhibition (INH): human, bti-tn-5b1-4, 100 µM; for inhibition at 100 µM: BTI-TN-5B1-4, human
T1 sequence (P21397 whole entry): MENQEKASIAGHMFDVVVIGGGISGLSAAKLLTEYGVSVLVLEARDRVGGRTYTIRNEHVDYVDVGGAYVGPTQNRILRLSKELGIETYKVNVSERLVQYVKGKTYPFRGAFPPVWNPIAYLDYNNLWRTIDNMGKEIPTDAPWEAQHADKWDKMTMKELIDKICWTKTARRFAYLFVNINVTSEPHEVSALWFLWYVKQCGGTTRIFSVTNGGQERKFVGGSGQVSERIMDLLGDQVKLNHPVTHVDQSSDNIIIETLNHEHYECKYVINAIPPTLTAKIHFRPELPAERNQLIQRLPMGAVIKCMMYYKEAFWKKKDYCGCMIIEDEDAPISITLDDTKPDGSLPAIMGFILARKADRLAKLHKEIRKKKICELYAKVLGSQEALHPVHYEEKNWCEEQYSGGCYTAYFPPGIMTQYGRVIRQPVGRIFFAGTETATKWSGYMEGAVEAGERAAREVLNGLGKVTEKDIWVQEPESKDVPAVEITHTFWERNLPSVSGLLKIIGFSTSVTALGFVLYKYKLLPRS

[2] = target: T2, Amine oxidase [flavin-containing] B (Homo sapiens, UniProt P27338); format: cell-based, BTI-TN-5B1-4
T2 sequence (P27338 whole entry): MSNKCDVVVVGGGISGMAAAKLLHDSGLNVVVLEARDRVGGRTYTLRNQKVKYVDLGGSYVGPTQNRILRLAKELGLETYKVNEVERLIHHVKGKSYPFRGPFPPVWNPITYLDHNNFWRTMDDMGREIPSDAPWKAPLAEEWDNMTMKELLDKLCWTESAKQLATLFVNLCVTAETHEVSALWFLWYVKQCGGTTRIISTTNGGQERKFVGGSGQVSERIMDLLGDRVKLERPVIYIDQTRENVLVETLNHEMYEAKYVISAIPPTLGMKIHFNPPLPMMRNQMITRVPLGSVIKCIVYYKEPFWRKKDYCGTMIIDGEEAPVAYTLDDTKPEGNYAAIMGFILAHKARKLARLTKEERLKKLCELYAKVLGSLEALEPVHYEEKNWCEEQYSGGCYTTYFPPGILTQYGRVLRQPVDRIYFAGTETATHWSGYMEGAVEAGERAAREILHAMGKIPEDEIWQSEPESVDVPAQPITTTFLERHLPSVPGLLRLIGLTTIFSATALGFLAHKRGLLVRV

[3] = target: T2, Amine oxidase [flavin-containing] B; experiment: Inhibition of human recombinant MAOB expressed in BTI-TN-5B1-4 cells at 100 uM by para-tyramine oxidation assay; format: cell-based; conditions: for inhibition at 100 µM: BTI-TN-5B1-4, human; for inhibition (INH): human, bti-tn-5b1-4, 100 µM
[4] = Inhibition of human monoamine oxidase
[5] = target: T2, Amine oxidase [flavin-containing] B; experiment: Inhibition of human MAOB
Method in brief: (§1)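 Recombinant human MAO-A or -B as microsomes from baculovirus-infected BTI-TN-5B1-4 insect cells, dosed to oxidize 165 pmol p-tyramine/min in controls (A 1.1 µg, B 7.5 µg protein). Preincubated with inhibitor 15 min at 37 °C in 0.05 M sodium phosphate pH 7.4. Started with 1 mM p-tyramine, 200 µM Amplex Red, 1 U/ml HRP (final). Resorufin fluorescence (ex 545/em 590 nm) read over 15 min at 37 °C, background subtracted.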

[6] = target: T1, Amine oxidase [flavin-containing] A; experiment: Inhibition of human MAOA; method in brief: as §1

SMILES | Ratio IC50 (Homo sapiens) | inhibition (INH) [1] | IC50 [2] | also measured
Cc1ccc(-c2cc(=O)c3ccccc3o2)cc1 | > 42 | Not Active | 2380 nM | 
COc1ccc2c(=O)cc(-c3ccc(C)cc3)oc2c1 | > 8.8 | Not Active | 11300 nM | 
S=c1cc(-c2ccccc2)oc2ccccc12 |  | Not Active |  | inhibition at 100 µM [3]: 40%
O=c1cc(-c2ccc(F)cc2)oc2ccccc12 |  |  |  | inhibition at 100 µM [1]: 40%; inhibition at 100 µM [3]: 40%
Cc1ccc(-c2cc(=S)c3ccccc3o2)cc1 | > 15 | Not Active | 6690 nM | 
Cc1ccc(-c2cc(=O)c3ccc(C)cc3o2)cc1 |  |  |  | inhibition at 100 µM [1]: 40%; inhibition at 100 µM [3]: 40%
Fc1ccc2c(=S)cc(-c3ccccc3)oc2c1 |  |  |  | inhibition at 100 µM [1]: 40%; inhibition at 100 µM [3]: 40%
Cc1ccc(-c2cc(=S)c3ccc(C)cc3o2)cc1 | > 15 | Not Active | 6720 nM | 
Cc1ccc2c(=O)cc(-c3ccc(F)cc3)oc2c1 |  | Not Active |  | inhibition at 100 µM [3]: 40%
COc1ccc2c(=S)cc(-c3ccc(C)cc3)oc2c1 | > 13 |  | 7610 nM | inhibition at 100 µM [1]: 40%
COc1ccc(-c2cc(=O)c3ccc(C)cc3o2)cc1 |  |  |  | inhibition at 100 µM [1]: 40%; inhibition at 100 µM [3]: 40%
Cc1ccc(-c2cc(=O)c3ccc(F)cc3o2)cc1 | > 23 | Not Active | 4330 nM | 
O=c1cc(-c2ccc(F)cc2)oc2cc(F)ccc12 |  | Not Active |  | 
Fc1ccc(-c2cc(=S)c3ccc(F)cc3o2)cc1 | > 15 | Not Active | 6890 nM | 
Cc1ccc(-c2cc(=S)c3ccc(F)cc3o2)cc1 | > 62 |  | 1610 nM | inhibition at 100 µM [1]: 40%
Cc1ccc2c(=S)cc(-c3ccccc3)oc2c1 |  | Not Active |  | inhibition at 100 µM [3]: 40%

SMILES | Ratio IC50 (Homo sapiens) | inhibition (INH) [1] | IC50 [2] | also measured
COc1ccc(-c2cc(=S)c3ccc(C)cc3o2)cc1 |  | Not Active |  | inhibition at 100 µM [3]: 40%
Cc1ccc2c(=S)cc(-c3ccc(F)cc3)oc2c1 |  | Not Active |  | inhibition at 100 µM [3]: 40%
COc1ccc(-c2cc(=S)c3ccc(OC)cc3o2)cc1 | > 30 | Not Active | 3340 nM | 
COc1ccc(-c2cc(=S)c3ccccc3o2)cc1 | > 208 |  | 480 nM | inhibition at 100 µM [1]: 40%
Fc1ccc(-c2cc(=S)c3ccccc3o2)cc1 |  | Not Active |  | inhibition (INH) [3]: Not Active
COc1ccc2c(=S)cc(-c3ccccc3)oc2c1 |  | Not Active |  | inhibition at 100 µM [3]: 40%
O=c1cc(-c2ccccc2)oc2cc(F)ccc12 [7-FLUOROFLAVONE] | > 7.7 |  | 12900 nM | inhibition at 100 µM [1]: 40%
COc1ccc2c(=O)cc(-c3ccccc3)oc2c1 [7-METHOXYFLAVONE] |  | Not Active |  | inhibition at 100 µM [3]: 40%
Cc1ccc2c(=O)cc(-c3ccccc3)oc2c1 [7-METHYLFLAVONE] |  | Not Active |  | inhibition (INH) [3]: Not Active
O=C1c2c(O)cc(O)cc2O[C@H](c2ccc(O)c(O)c2)[C@H]1O [(+)-TAXIFOLIN] |  |  |  | IC50 [4]: 155 µM
O=c1cc(-c2ccc(O)cc2)oc2cc(O)cc(O)c12 [APIGENIN] |  |  |  | IC50 [5]: 12.8 µM; IC50 [6]: 1.7 µM
O=C1c2c(O)cc(O)cc2O[C@H](c2ccc(O)cc2)[C@H]1O [DIHYDROKAEMPFEROL] |  |  |  | IC50 [4]: 153 µM
COc1c(O)cc2oc(-c3ccc(O)c(O)c3)cc(=O)c2c1O [EUPAFOLIN] |  |  |  | IC50 [4]: 25 µM
O=c1cc(-c2ccccc2)oc2ccccc12 [FLAVONE] |  |  |  | inhibition at 100 µM [1]: 40%; inhibition (INH) [3]: Not Active
COc1cc(-c2cc(=O)c3c(O)c(OC)c(O)cc3o2)ccc1O [JACEOSIDINE] |  |  |  | IC50 [4]: 19 µM
O=c1cc(-c2ccc(O)c(O)c2)oc2cc(O)cc(O)c12 [LUTEOLIN] |  |  |  | IC50 [5]: 59.7 µM; IC50 [6]: 4.9 µM

The next lines start with results.

Ratio IC50 (Homo sapiens) | inhibition (INH) [1] | IC50 [2] | SMILES | also measured
> 19 | Not Active | 5140 nM | COc1ccc2c(=O)cc(-c3ccc(F)cc3)oc2c1 | 
> 625 | Not Active | 160 nM | COc1ccc2c(c1)O[C@H](c1ccc(F)cc1)CC2=O | 
> 189 | Not Active | 530 nM | Cc1ccc([C@H]2CC(=O)c3ccc(C)cc3O2)cc1 | 
> 75 |  | 1340 nM | COc1ccc(-c2cc(=O)c3ccc(F)cc3o2)cc1 | inhibition at 100 µM [1]: 40%
 | Not Active |  | COc1ccc(-c2cc(=S)c3ccc(F)cc3o2)cc1 | inhibition at 100 µM [3]: 40%
> 169 | Not Active | 590 nM | Cc1ccc([C@@H]2CC(=O)c3ccc(C)cc3O2)cc1 | 
> 500 | Not Active | 200 nM | COc1ccc2c(c1)O[C@@H](c1ccc(F)cc1)CC2=O | 
 | Not Active |  | COc1ccc2c(=S)cc(-c3ccc(F)cc3)oc2c1 | inhibition at 100 µM [3]: 40%
> 45 | Not Active | 2200 nM | COc1ccc(C2CC(=O)c3ccccc3O2)cc1 (racemic) | 
> 48 | Not Active | 2070 nM | Cc1ccc(C2CC(=O)c3ccccc3O2)cc1 (racemic) | 
> 27 | Not Active | 3770 nM | O=C1CC(c2ccccc2)Oc2cc(F)ccc21 (racemic) | 
> 588 | Not Active | 170 nM | COc1ccc(C2CC(=O)c3ccc(F)cc3O2)cc1 (racemic) | 
> 588 | Not Active | 170 nM | COc1ccc2c(c1)OC(c1ccc(F)cc1)CC2=O (racemic) | 
> 30 | Not Active | 3350 nM | COc1ccc(C2CC(=O)c3ccc(C)cc3O2)cc1 (racemic) | 
> 149 | Not Active | 670 nM | O=C1CC(c2ccc(F)cc2)Oc2cc(F)ccc21 (racemic) | 
> 625 | Not Active | 160 nM | Cc1ccc(C2CC(=O)c3ccc(F)cc3O2)cc1 (racemic) | 
> 28 | Not Active | 3620 nM | Cc1ccc2c(c1)OC(c1ccccc1)CC2=O (racemic) | 
> 200 | Not Active | 500 nM | Cc1ccc(C2CC(=O)c3ccc(C)cc3O2)cc1 (racemic) | 
> 182 | Not Active | 550 nM | COc1ccc2c(c1)OC(c1ccc(C)cc1)CC2=O (racemic) | 
> 23 | Not Active | 4410 nM | O=C1CC(c2ccc(F)cc2)Oc2ccccc21 (racemic) | 
> 68 | Not Active | 1470 nM | COc1ccc2c(c1)OC(c1ccccc1)CC2=O (racemic) | 
> 35 | Not Active | 2870 nM | O=C1CC(c2ccccc2)Oc2ccccc21 (racemic) [FLAVANONE] | 
> 14 | Not Active | 7180 nM | COc1ccc(C2CC(=O)c3ccc(OC)cc3O2)cc1 (racemic) [LIQUIRITIGENIN DIMETHYL ETHER] | 
> 3.6 |  | 27900 nM | COc1ccc(-c2cc(=O)c3ccccc3o2)cc1 [4'-METHOXYFLAVONE] | inhibition at 100 µM [1]: 40%
> 2 | Not Active | 49700 nM | COc1ccc(-c2cc(=O)c3ccc(OC)cc3o2)cc1 [4,7-DIMETHOXYFLAVONE] | 
